# Measured values reported in ChEMBL document CHEMBL1125528, “Synthesis and pharmacological evaluation of enantiomerically pure 4-deoxy-4-fluoromuscarines” (J Med Chem, 1992).
# Assays:
# [1] = biological target: Muscarinic acetylcholine receptor M3 (Cavia porcellus) (UniProt Q8VH26); assay: % muscarinic acetylcholine receptor M3 occupied at ED50 on guinea pig bladder
# [2] = biological target: Muscarinic acetylcholine receptor M3 (Cavia porcellus) (UniProt Q8VH26); assay: % muscarinic acetylcholine receptor M3 occupied at ED50 on guinea pig ileum; assay type: tissue-based
# [3] = biological target: Muscarinic acetylcholine receptor M3 (Cavia porcellus) (UniProt Q8VH26); details: Ileum
# [4] = biological target: Muscarinic acetylcholine receptor M3 (Cavia porcellus) (UniProt Q8VH26); details: Ileum; remark: listed apart in the source
# [5] = biological target: Muscarinic acetylcholine receptor M3 (Cavia porcellus) (UniProt Q8VH26); details: Ileum; remark: listed apart in the source
# [6] = biological target: Muscarinic acetylcholine receptor M3 (Cavia porcellus) (UniProt Q8VH26); assay: In vitro potency at muscarinic M3 receptors of guinea pig ileum.; assay type: functional, tissue-based
# [7] = biological target: Muscarinic acetylcholine receptor M3 (Cavia porcellus) (UniProt Q8VH26); assay: In vitro potency at muscarinic M3 receptors of guinea pig bladder relative to muscarine..; assay type: functional
# [8] = biological target: T1, Muscarinic acetylcholine receptor M2 (Homo sapiens) (UniProt P08172); assay: In vitro potency at muscarinic M2 receptors of guinea pig heart relative to muscarine.; assay type: functional; details: Cavia porcellus; target entry is the homologue from another species
# T1 sequence (whole entry): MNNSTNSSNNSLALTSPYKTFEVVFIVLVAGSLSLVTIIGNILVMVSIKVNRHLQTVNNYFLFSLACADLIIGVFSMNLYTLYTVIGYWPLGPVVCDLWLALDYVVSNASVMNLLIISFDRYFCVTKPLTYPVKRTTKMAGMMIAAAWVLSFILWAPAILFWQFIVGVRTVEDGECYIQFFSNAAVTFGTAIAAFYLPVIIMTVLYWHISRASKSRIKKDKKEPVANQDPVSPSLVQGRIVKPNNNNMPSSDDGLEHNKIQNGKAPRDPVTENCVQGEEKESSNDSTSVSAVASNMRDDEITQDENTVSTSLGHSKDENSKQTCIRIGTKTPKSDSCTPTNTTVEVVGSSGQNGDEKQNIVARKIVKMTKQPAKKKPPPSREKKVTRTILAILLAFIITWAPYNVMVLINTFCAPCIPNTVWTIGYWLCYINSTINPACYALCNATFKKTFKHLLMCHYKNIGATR
# [9] = biological target: T1, Muscarinic acetylcholine receptor M2 (Homo sapiens); assay: In vitro potency at muscarinic M2 receptors of guinea pig heart(atria force).; assay type: functional; details: Cavia porcellus; target entry is the homologue from another species
# [10] = biological target: Muscarinic acetylcholine receptor M3 (Cavia porcellus) (UniProt Q8VH26); assay: In vitro potency at muscarinic M3 receptors of guinea pig bladder.; assay type: functional
# Outline: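 Guinea pig bladder longitudinal strip (2 mm wide, urethra to apex) in ileum PSS at 37 °C with isometric recording; 30 min equilibration, then the ileum protocol.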
# [11] = biological target: Muscarinic acetylcholine receptor M3 (Cavia porcellus) (UniProt Q8VH26); assay: % receptor occupied at ED50 on guinea pig bladder
# [12] = biological target: Muscarinic acetylcholine receptor M3 (Cavia porcellus) (UniProt Q8VH26); assay: % receptor occupied at ED50 on guinea pig ileum; assay type: tissue-based
# [13] = biological target: Muscarinic acetylcholine receptor M3 (Cavia porcellus) (UniProt Q8VH26); assay: Affinity for muscarinic receptors in guinea pig ileum relative to muscarine.; assay type: tissue-based
# [14] = biological target: Muscarinic acetylcholine receptor M3 (Cavia porcellus) (UniProt Q8VH26); assay: Efficacy for muscarinic receptors in guinea pig ileum relative to muscarine.; assay type: functional, tissue-based
# [15] = biological target: T1, Muscarinic acetylcholine receptor M2 (Homo sapiens); assay: Dissociation constant at guinea pig heart(atria rate).; assay type: functional; details: Cavia porcellus; target entry is the homologue from another species
# [16] = biological target: T1, Muscarinic acetylcholine receptor M2 (Homo sapiens); assay: Potency at cardiac M2 receptors mediating bradycardia to decrease the heart rate in pithed rat; assay type: functional, tissue-based
# Outline: (§1)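 Pithed rats, artificially respired at 60 cycles/min, 1 mL/100 g, with heparin 150 IU/kg iv, at about 37 °C. Heart rate came from the carotid pressure pulse after at least 30 min stabilisation. Agonists in 0.9% saline were given iv at 0.1 mL/100 g, one curve per preparation. ED50 was read graphically. Antagonists (pirenzepine 50 µg/kg, methoctramine 300 µg/kg iv) were given 20 min beforehand.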
# [17] = biological target: Muscarinic acetylcholine receptor M3 (Cavia porcellus) (UniProt Q8VH26); assay: Dissociation constant at muscarinic M3 receptors of guinea pig ileum.; assay type: tissue-based
# [18] = biological target: T1, Muscarinic acetylcholine receptor M2 (Homo sapiens); assay: Affinity for muscarinic receptors in guinea pig heart(atria rate) relative to muscarine.; details: Cavia porcellus; target entry is the homologue from another species
# [19] = biological target: T1, Muscarinic acetylcholine receptor M2 (Homo sapiens); assay: % receptor occupied at ED50 on guinea pig heart(atria force); details: Cavia porcellus; target entry is the homologue from another species
# [20] = biological target: T1, Muscarinic acetylcholine receptor M2 (Homo sapiens); assay: % receptor occupied at ED50 on guinea pig heart(atria rate); details: Cavia porcellus; target entry is the homologue from another species
# [21] = biological target: T2, Muscarinic acetylcholine receptor M1 (Homo sapiens) (UniProt P11229); assay: Potency at ganglionic M1 receptors mediating tachycardia to increase the heart rate in pithed rat; assay type: functional, tissue-based; outline: as §1
# T2 sequence (whole entry): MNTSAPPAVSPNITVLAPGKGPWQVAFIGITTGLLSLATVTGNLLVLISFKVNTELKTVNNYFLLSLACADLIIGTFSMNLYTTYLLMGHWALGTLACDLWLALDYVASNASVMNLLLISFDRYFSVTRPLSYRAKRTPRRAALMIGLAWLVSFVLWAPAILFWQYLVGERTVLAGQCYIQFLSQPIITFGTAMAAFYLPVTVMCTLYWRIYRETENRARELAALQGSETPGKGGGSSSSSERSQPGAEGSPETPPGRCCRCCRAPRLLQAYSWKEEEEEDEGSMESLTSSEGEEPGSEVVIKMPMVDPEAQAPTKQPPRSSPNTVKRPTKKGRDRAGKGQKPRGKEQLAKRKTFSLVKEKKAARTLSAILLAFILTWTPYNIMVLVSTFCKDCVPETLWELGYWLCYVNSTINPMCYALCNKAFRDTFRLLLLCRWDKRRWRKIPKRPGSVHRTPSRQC
# [22] = biological target: T1, Muscarinic acetylcholine receptor M2 (Homo sapiens); assay: In vitro potency at muscarinic M2 receptors of guinea pig heart(atria rate).; assay type: functional; details: Cavia porcellus; target entry is the homologue from another species
# [23] = biological target: T1, Muscarinic acetylcholine receptor M2 (Homo sapiens); assay: Dissociation constant at guinea pig heart(atria force).; assay type: functional; details: Cavia porcellus; target entry is the homologue from another species
# [24] = biological target: T1, Muscarinic acetylcholine receptor M2 (Homo sapiens); assay: Affinity for muscarinic receptors in guinea pig heart(atria force) relative to muscarine.; details: Cavia porcellus; target entry is the homologue from another species
# [25] = biological target: T1, Muscarinic acetylcholine receptor M2 (Homo sapiens); assay: Efficacy for muscarinic receptors in guinea pig heart(atria force relative to muscarine.; assay type: functional; details: Cavia porcellus; target entry is the homologue from another species
# [26] = biological target: Muscarinic acetylcholine receptor M3 (Cavia porcellus) (UniProt Q8VH26); assay: Dissociation constant at muscarinic M3 receptors of guinea pig bladder.
# [27] = biological target: Muscarinic acetylcholine receptor M3 (Cavia porcellus) (UniProt Q8VH26); assay: In vitro potency at muscarinic M3 receptors of guinea pig ileum relative to muscarine..; assay type: functional, tissue-based
# [28] = biological target: Muscarinic acetylcholine receptor M3 (Cavia porcellus) (UniProt Q8VH26); assay: Affinity for muscarinic receptors in guinea pig bladder relative to muscarine.
# [29] = biological target: T1, Muscarinic acetylcholine receptor M2 (Homo sapiens); assay: Efficacy for muscarinic receptors in guinea pig heart(atria rate) relative to muscarine.; assay type: functional; details: Cavia porcellus; target entry is the homologue from another species
# [30] = biological target: Muscarinic acetylcholine receptor M3 (Cavia porcellus) (UniProt Q8VH26); assay: Efficacy for muscarinic receptors in guinea pig bladder relative to muscarine.; assay type: functional
# Muscarinic acetylcholine receptor M3 (Cavia porcellus), sequence (Q8VH26 1-587): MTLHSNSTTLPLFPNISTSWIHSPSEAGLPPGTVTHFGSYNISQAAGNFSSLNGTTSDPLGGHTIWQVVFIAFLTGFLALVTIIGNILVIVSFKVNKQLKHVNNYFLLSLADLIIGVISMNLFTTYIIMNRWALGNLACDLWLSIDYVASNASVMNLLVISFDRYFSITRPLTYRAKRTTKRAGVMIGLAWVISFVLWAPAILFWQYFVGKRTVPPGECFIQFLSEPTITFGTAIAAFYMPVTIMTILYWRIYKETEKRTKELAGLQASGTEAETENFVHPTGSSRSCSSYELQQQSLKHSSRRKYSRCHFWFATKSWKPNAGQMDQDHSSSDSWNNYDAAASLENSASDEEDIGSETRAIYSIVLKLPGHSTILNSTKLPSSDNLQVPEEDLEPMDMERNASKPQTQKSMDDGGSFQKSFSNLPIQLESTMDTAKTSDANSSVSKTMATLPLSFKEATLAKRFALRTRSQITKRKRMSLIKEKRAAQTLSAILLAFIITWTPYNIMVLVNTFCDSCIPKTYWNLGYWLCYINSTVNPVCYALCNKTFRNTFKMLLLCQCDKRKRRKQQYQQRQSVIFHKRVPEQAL
compound,measurement,setting,value
C[C@@H]1O[C@H](C[N+](C)(C)C)C[C@H]1O (racemic),Receptor occupied,[1],7.85%
same,Receptor occupied,[2],6.62%
same,PD2,[3],7.1
same,-Log KD,[4],5.95
same,PD2,[5],5.69
C[C@@H]1O[C@@H](C[N+](C)(C)C)C[C@H]1F,-Log ED50,[6],5.93
same,Intrinsic activity,[7],0.74
same,Intrinsic activity,[8],0.97
same,-Log ED50,[9],5.59
same,-Log ED50,[10],4.45
C[C@@H]1O[C@H](C[N+](C)(C)C)C[C@H]1F,PD2,[6],7.36
same,Intrinsic activity,[7],0.88
same,Receptor occupied,[11],5.11%
same,Receptor occupied,[12],2.24%
same,Relative affinity,[13],0.59
same,Relative efficacy,[14],2.96
same,-Log KD,[15],5.77
same,ED50,[16],0.0235 mg/kg
same,-Log KD,[17],5.72
same,Intrinsic activity,[8],0.98
same,Relative affinity,[18],14.5
same,Receptor occupied,[19],0.86%
same,Receptor occupied,[20],7.36%
same,ED50,[21],0.0045 mg/kg
same,-Log ED50,[22],6.87
same,-Log KD,[23],4.67
same,Relative affinity,[24],0.93
same,Relative efficacy,[25],1.17
same,-Log KD,[26],4.39
same,Intrinsic activity,[27],0.95
same,Relative affinity,[28],0.59
same,PD2,[9],6.73
same,PD2,[10],5.66
same,Relative efficacy,[29],0.21
same,Relative efficacy,[30],1.54
C[C@@H]1O[C@@H](C[N+](C)(C)C)C[C@@H]1F,-Log ED50,[6],4.64
same,Intrinsic activity,[7],0.52
same,Intrinsic activity,[8],0.72
same,-Log ED50,[9],4.07
same,-Log ED50,[10],3.92
C[C@@H]1O[C@H](C[N+](C)(C)C)C[C@@H]1F,-Log ED50,[6],5.02
same,Intrinsic activity,[7],0.76
same,Intrinsic activity,[8],0.76
same,-Log ED50,[9],4.43
same,-Log ED50,[10],3.74
